≈ marks a conversion by molar mass, not a printed value.

The target in one series is Histone-lysine N-methyltransferase EZH2 (Homo sapiens, UniProt Q15910). Briefly: Inhibition of EZH2 in human KARPAS422 cells assessed as reduction in H3K27me3 level after 72 hrs by ELISA.
Histone-lysine N-methyltransferase EZH2 (Homo sapiens, UniProt Q15910), sequence (Q15910 whole entry): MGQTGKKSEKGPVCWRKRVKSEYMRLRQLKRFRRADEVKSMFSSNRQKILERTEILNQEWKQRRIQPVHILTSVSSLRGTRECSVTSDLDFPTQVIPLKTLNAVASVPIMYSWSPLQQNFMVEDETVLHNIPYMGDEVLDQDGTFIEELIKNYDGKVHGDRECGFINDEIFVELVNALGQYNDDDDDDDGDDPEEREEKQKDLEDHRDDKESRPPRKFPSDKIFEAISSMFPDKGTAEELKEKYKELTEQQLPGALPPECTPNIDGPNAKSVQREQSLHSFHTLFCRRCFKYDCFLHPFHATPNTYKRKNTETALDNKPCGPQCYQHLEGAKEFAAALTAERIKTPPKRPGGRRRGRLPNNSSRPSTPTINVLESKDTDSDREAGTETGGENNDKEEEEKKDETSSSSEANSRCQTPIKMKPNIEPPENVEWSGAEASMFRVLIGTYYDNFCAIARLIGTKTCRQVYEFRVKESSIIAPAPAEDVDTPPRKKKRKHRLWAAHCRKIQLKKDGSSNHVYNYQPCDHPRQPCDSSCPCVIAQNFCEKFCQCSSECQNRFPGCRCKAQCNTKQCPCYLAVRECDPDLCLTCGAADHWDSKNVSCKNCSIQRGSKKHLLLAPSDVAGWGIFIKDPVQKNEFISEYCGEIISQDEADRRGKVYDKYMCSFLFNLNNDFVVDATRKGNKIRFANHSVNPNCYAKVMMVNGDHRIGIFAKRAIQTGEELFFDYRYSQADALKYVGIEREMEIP
Conditions: not given
Turning to `CCC(CO)c1cc(Cl)c2c(c1Cl)C(=O)N(Cc1c(C)cc(C)[nH]c1=O)CC2` (single isomer, unassigned; (+)), the IC50 was 139 nM.

In the case of `COC(c1cc(Cl)c2c(c1Cl)C(=O)N(Cc1c(C)cc(C)[nH]c1=O)CC2)C1CCN(C2COC2)CC1` (single isomer, unassigned; (+)), the IC50 was 16 nM.

Consider `CCOC(c1cc(Cl)c2c(c1Cl)C(=O)N(Cc1c(C)cc(C)[nH]c1=O)CC2)C1CS(=O)(=O)C1` (single isomer, unassigned; (+)), for which the IC50 came out at 62 nM.

Regarding `COC(c1cc(Cl)c2c(c1Cl)C(=O)N(Cc1c(C)cc(C)[nH]c1=O)CC2)C1CCOC1` (single isomer, unassigned; (+)-10a), the IC50 stood at 7 nM.

Regarding `Cc1cc(C)c(CN2CCc3c(Cl)cc(C(CO)C4CCOCC4)c(Cl)c3C2=O)c(=O)[nH]1` (single isomer, unassigned; (-)), the IC50 was determined as 11 nM.

Turning to `COC(c1cc(Cl)c2c(c1Cl)C(=O)N(Cc1c(C)cc(C)[nH]c1=O)CC2)C1CCN(C(=O)CO)CC1` (stereo in doubt; (+)-16a), the IC50 amounted to 13 nM.

Consider `Cc1cc(C)c(CN2CCc3c(Cl)cc(C(CO)C4CCOC4)c(Cl)c3C2=O)c(=O)[nH]1` (stereo in doubt; (-)-6b), for which the IC50 was found to be 15 nM.

For the next series, the target named is Histone-lysine N-methyltransferase EZH2 (Homo sapiens, UniProt Q15910, Y641N). Briefly: Inhibition of EZH2 Y641N mutant (unknown origin) using oligonucleosomes as substrate after 60 mins in presence of [3H]SAM by scintillation counting analysis.
Histone-lysine N-methyltransferase EZH2 (Homo sapiens, UniProt Q15910, Y641N), sequence (Q15910 whole entry Y641N): as the sequence (Q15910 whole entry) above, with Y641N counted along it
Conditions: not given
In the case of `CCC(CO)c1cc(Cl)c2c(c1Cl)C(=O)N(Cc1c(C)cc(C)[nH]c1=O)CC2` (single isomer, unassigned; (+)), the Ki was found to be 4.6 nM.

With `COC(c1cc(Cl)c2c(c1Cl)C(=O)N(Cc1c(C)cc(C)[nH]c1=O)CC2)C1CCN(C2COC2)CC1` (single isomer, unassigned; (+)), the Ki was determined as 0.64 nM.

On to `CCOC(c1cc(Cl)c2c(c1Cl)C(=O)N(Cc1c(C)cc(C)[nH]c1=O)CC2)C1CS(=O)(=O)C1` (single isomer, unassigned; (+)), for which the Ki came out at 2.9 nM.

For the molecule `COC(c1cc(Cl)c2c(c1Cl)C(=O)N(Cc1c(C)cc(C)[nH]c1=O)CC2)C1CCOC1` (single isomer, unassigned; (+)-10a), the Ki is 0.6 nM.

For the molecule `Cc1cc(C)c(CN2CCc3c(Cl)cc(C(CO)C4CCOCC4)c(Cl)c3C2=O)c(=O)[nH]1` (single isomer, unassigned; (-)), the Ki is 0.15 nM.

Turning to `COC(c1cc(Cl)c2c(c1Cl)C(=O)N(Cc1c(C)cc(C)[nH]c1=O)CC2)C1CCN(C(=O)CO)CC1` (stereo in doubt; (+)-16a), the Ki was 0.25 nM.

With `Cc1cc(C)c(CN2CCc3c(Cl)cc(C(CO)C4CCOC4)c(Cl)c3C2=O)c(=O)[nH]1` (stereo in doubt; (-)-6b), the inhibition constant (Ki) was 0.38 nM.

The test system of a further series is KARPAS-422. Kind of series: Antiproliferative activity against human KARPAS422 cells after 72 hrs by resazurin assay. The class given is functional, cell-based. As to conditions: karpas-422.
`CCC(CO)c1cc(Cl)c2c(c1Cl)C(=O)N(Cc1c(C)cc(C)[nH]c1=O)CC2` (single isomer, unassigned; (+)) gave an IC50 of 124 nM.

Take `COC(c1cc(Cl)c2c(c1Cl)C(=O)N(Cc1c(C)cc(C)[nH]c1=O)CC2)C1CCN(C2COC2)CC1` (single isomer, unassigned; (+)): inhibition was half-maximal at 25 nM (IC50).

The molecule `CCOC(c1cc(Cl)c2c(c1Cl)C(=O)N(Cc1c(C)cc(C)[nH]c1=O)CC2)C1CS(=O)(=O)C1` (single isomer, unassigned; (+)) returned an IC50 of 34 nM.

`COC(c1cc(Cl)c2c(c1Cl)C(=O)N(Cc1c(C)cc(C)[nH]c1=O)CC2)C1CCOC1` (single isomer, unassigned; (+)-10a): the IC50 worked out at 25 nM.

`Cc1cc(C)c(CN2CCc3c(Cl)cc(C(CO)C4CCOCC4)c(Cl)c3C2=O)c(=O)[nH]1` (single isomer, unassigned; (-)) returned an IC50 of 11 nM.

Take `COC(c1cc(Cl)c2c(c1Cl)C(=O)N(Cc1c(C)cc(C)[nH]c1=O)CC2)C1CCN(C(=O)CO)CC1` (stereo in doubt; (+)-16a): the IC50 worked out at 21 nM.

For `Cc1cc(C)c(CN2CCc3c(Cl)cc(C(CO)C4CCOC4)c(Cl)c3C2=O)c(=O)[nH]1` (stereo in doubt; (-)-6b), inhibition was half-maximal at 17 nM (IC50).

Another series deals with Liver. Kind of series: Intrinsic clearance in human liver microsomes assessed per mg protein at 1 uM preincubated for 10 mins followed by NADPH addition measured after 45 mins by LC-MS/MS analysis. The class given is ADME, microsome. The conditions noted are these: microsomes, 0.75 h, 1 µM. An outline of the steps: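 Test compound (1 μM) with pooled liver microsomes (0.8 mg/mL protein) in 100 mM potassium phosphate pH 7.4, 10 min preincubation, started with 2 mM NADPH, 45 min at 37 °C, in triplicate. Samples quenched with cold methanol containing buspirone internal standard, analysed by LC−MS/MS. CLint derived from t1/2 of parent loss (log-linear slope).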
In the case of `CCC(CO)c1cc(Cl)c2c(c1Cl)C(=O)N(Cc1c(C)cc(C)[nH]c1=O)CC2` (single isomer, unassigned; (+)), the microsomal CLint amounted to 66.3 µL/min/mg.

As for `COC(c1cc(Cl)c2c(c1Cl)C(=O)N(Cc1c(C)cc(C)[nH]c1=O)CC2)C1CCN(C2COC2)CC1` (single isomer, unassigned; (+)), the microsomal CLint was determined as 72.7 µL/min/mg.

Molecule `CCOC(c1cc(Cl)c2c(c1Cl)C(=O)N(Cc1c(C)cc(C)[nH]c1=O)CC2)C1CS(=O)(=O)C1` (single isomer, unassigned; (+)) came in with a microsomal CLint of 124 µL/min/mg.

Take `COC(c1cc(Cl)c2c(c1Cl)C(=O)N(Cc1c(C)cc(C)[nH]c1=O)CC2)C1CCOC1` (single isomer, unassigned; (+)-10a): the intrinsic clearance (microsomal CLint) is 108 µL/min/mg.

The molecule `Cc1cc(C)c(CN2CCc3c(Cl)cc(C(CO)C4CCOCC4)c(Cl)c3C2=O)c(=O)[nH]1` (single isomer, unassigned; (-)) came in with a microsomal CLint of 41.5 µL/min/mg. This microsomal CLint lies about 2.6-fold lower than the previous one.

Turning to `COC(c1cc(Cl)c2c(c1Cl)C(=O)N(Cc1c(C)cc(C)[nH]c1=O)CC2)C1CCN(C(=O)CO)CC1` (stereo in doubt; (+)-16a), the microsomal CLint worked out at 42 µL/min/mg.

In turn, `Cc1cc(C)c(CN2CCc3c(Cl)cc(C(CO)C4CCOC4)c(Cl)c3C2=O)c(=O)[nH]1` (stereo in doubt; (-)-6b) yielded a microsomal CLint of 25.9 µL/min/mg. Compared with the last molecule, the microsomal CLint is about 1.6-fold lower.

Test system in another series: not listed separately
Kind of series: Kinetic solubility of the compound. The class given is physicochemical.
Conditions: not given
Consider `CCC(CO)c1cc(Cl)c2c(c1Cl)C(=O)N(Cc1c(C)cc(C)[nH]c1=O)CC2` (single isomer, unassigned; (+)), for which the Kinetic_solubility is 324 µM.

For `COC(c1cc(Cl)c2c(c1Cl)C(=O)N(Cc1c(C)cc(C)[nH]c1=O)CC2)C1CCOC1` (single isomer, unassigned; (+)-10a), the Kinetic_solubility worked out at 436 µM.

`Cc1cc(C)c(CN2CCc3c(Cl)cc(C(CO)C4CCOCC4)c(Cl)c3C2=O)c(=O)[nH]1` (single isomer, unassigned; (-)) gave a Kinetic_solubility of 540 µM.

Take `Cc1cc(C)c(CN2CCc3c(Cl)cc(C(CO)C4CCOC4)c(Cl)c3C2=O)c(=O)[nH]1` (stereo in doubt; (-)-6b): the Kinetic_solubility was 508 µM.

The same series, now with this note: read-out: Kinetic_solubility.
`COC(c1cc(Cl)c2c(c1Cl)C(=O)N(Cc1c(C)cc(C)[nH]c1=O)CC2)C1CCN(C2COC2)CC1` (single isomer, unassigned; (+)): the solubility kinetic turned out to be 523 µM (≈ 280 µg/mL).

On to `CCOC(c1cc(Cl)c2c(c1Cl)C(=O)N(Cc1c(C)cc(C)[nH]c1=O)CC2)C1CS(=O)(=O)C1` (single isomer, unassigned; (+)), for which the solubility kinetic is 453 µM (≈ 233 µg/mL).

For `COC(c1cc(Cl)c2c(c1Cl)C(=O)N(Cc1c(C)cc(C)[nH]c1=O)CC2)C1CCN(C(=O)CO)CC1` (stereo in doubt; (+)-16a), the solubility kinetic was determined as 508 µM (≈ 273 µg/mL).

Test system in the next series: not listed separately
Kind of series: Passive permeability in MDCK cells at 2 uM after 90 mins by LC-MS/MS analysis. The class given is ADME, cell-based, Canis lupus familiaris. The conditions noted are these: dog, MDCK; read-out: permeability. In outline:
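Low-efflux MDCK cells (MDCK-LE) on 96-well inserts, used on day 4. Monodirectional transport of 2 μM drug in transport buffer with 0.1% DMSO at 37 °C. Donor and receiver sampled at 0 and 90 min for LC−MS/MS. Donor pH 6.5 and 7.4, receiver pH 7.4.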
Take `CCC(CO)c1cc(Cl)c2c(c1Cl)C(=O)N(Cc1c(C)cc(C)[nH]c1=O)CC2` (single isomer, unassigned; (+)): the Papp at […], 2 µM stood at 10.9 ×10⁻⁶ cm/s.

On to `COC(c1cc(Cl)c2c(c1Cl)C(=O)N(Cc1c(C)cc(C)[nH]c1=O)CC2)C1CCN(C2COC2)CC1` (single isomer, unassigned; (+)), for which the Papp at […], 2 µM turned out to be 7 ×10⁻⁶ cm/s.

In the case of `CCOC(c1cc(Cl)c2c(c1Cl)C(=O)N(Cc1c(C)cc(C)[nH]c1=O)CC2)C1CS(=O)(=O)C1` (single isomer, unassigned; (+)), the Papp at […], 2 µM turned out to be 12 ×10⁻⁶ cm/s.

For `COC(c1cc(Cl)c2c(c1Cl)C(=O)N(Cc1c(C)cc(C)[nH]c1=O)CC2)C1CCOC1` (single isomer, unassigned; (+)-10a), the Papp at […], 2 µM was found to be 17.1 ×10⁻⁶ cm/s.

As to `Cc1cc(C)c(CN2CCc3c(Cl)cc(C(CO)C4CCOCC4)c(Cl)c3C2=O)c(=O)[nH]1` (single isomer, unassigned; (-)), the Papp at […], 2 µM came to 2.9 ×10⁻⁶ cm/s.

For `COC(c1cc(Cl)c2c(c1Cl)C(=O)N(Cc1c(C)cc(C)[nH]c1=O)CC2)C1CCN(C(=O)CO)CC1` (stereo in doubt; (+)-16a), the Papp at […], 2 µM was 7.3 ×10⁻⁶ cm/s.

In the case of `Cc1cc(C)c(CN2CCc3c(Cl)cc(C(CO)C4CCOC4)c(Cl)c3C2=O)c(=O)[nH]1` (stereo in doubt; (-)-6b), the Papp at […], 2 µM worked out at 2.5 ×10⁻⁶ cm/s.

Test system in a further series: not listed separately
Briefly: Lipophilicity, log D of the compound at pH 7.4. As to conditions: buffer, pH 7.4, logD.
In turn, `CCC(CO)c1cc(Cl)c2c(c1Cl)C(=O)N(Cc1c(C)cc(C)[nH]c1=O)CC2` (single isomer, unassigned; (+)) gave a logD of 2.8.

Molecule `COC(c1cc(Cl)c2c(c1Cl)C(=O)N(Cc1c(C)cc(C)[nH]c1=O)CC2)C1CCN(C2COC2)CC1` (single isomer, unassigned; (+)) came in with a logD of 2.7. This logD and that of the molecule before are within 0.2 log units of each other.

On to `CCOC(c1cc(Cl)c2c(c1Cl)C(=O)N(Cc1c(C)cc(C)[nH]c1=O)CC2)C1CS(=O)(=O)C1` (single isomer, unassigned; (+)), for which the logD amounted to 2.4.

Regarding `COC(c1cc(Cl)c2c(c1Cl)C(=O)N(Cc1c(C)cc(C)[nH]c1=O)CC2)C1CCOC1` (single isomer, unassigned; (+)-10a), the logD came out at 3.

As to `Cc1cc(C)c(CN2CCc3c(Cl)cc(C(CO)C4CCOCC4)c(Cl)c3C2=O)c(=O)[nH]1` (single isomer, unassigned; (-)), the logD is 2.3.

On to `COC(c1cc(Cl)c2c(c1Cl)C(=O)N(Cc1c(C)cc(C)[nH]c1=O)CC2)C1CCN(C(=O)CO)CC1` (stereo in doubt; (+)-16a), for which the logD turned out to be 2.2.

Regarding `Cc1cc(C)c(CN2CCc3c(Cl)cc(C(CO)C4CCOC4)c(Cl)c3C2=O)c(=O)[nH]1` (stereo in doubt; (-)-6b), the logD turned out to be 2.1.

These data come from ChEMBL document CHEMBL4024771, “Optimization of Orally Bioavailable Enhancer of Zeste Homolog 2 (EZH2) Inhibitors Using Ligand and Property-Based Design Strategies: Identification of Development Candidate …” (J Med Chem, 2018).
